This note sets out measurements from PMC10262665 (Science (New York, N.Y.), 2023).

Molecules are shown by their SMILES.

In test [1] the target is T1, Sestrin2 (Homo sapiens, UniProt P58004).
T1 sequence (P58004 1-480): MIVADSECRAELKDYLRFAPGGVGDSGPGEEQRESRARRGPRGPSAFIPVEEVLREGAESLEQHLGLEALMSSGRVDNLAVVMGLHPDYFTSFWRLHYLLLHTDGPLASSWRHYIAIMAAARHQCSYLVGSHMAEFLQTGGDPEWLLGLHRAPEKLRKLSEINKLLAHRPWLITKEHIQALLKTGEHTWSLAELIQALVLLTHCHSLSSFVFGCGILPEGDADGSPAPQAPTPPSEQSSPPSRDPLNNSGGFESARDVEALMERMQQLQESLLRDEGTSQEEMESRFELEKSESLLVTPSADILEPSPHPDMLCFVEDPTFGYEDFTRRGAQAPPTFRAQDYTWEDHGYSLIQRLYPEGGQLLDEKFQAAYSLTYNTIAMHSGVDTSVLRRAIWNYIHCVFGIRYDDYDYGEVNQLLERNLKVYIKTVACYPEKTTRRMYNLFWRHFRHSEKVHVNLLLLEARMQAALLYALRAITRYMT
The test can be described thus: MIDAS protein-metabolite interaction screen. The test is classed as binding. Conditions: significant PMI Q < 0.01. The gist of the method:
(§1)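 Purified protein is separated from a defined metabolite library by a semipermeable dialysis membrane that passes metabolites but not protein, then incubated to relative equilibrium. Protein is denatured and removed. Metabolites in both chambers are quantified by flow injection analysis–MS, with methods optimized for each pool. The between-chamber fold change is normalized and corrected for nonspecific interactions.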

The target of test [2] is T2, CASTOR1 (Homo sapiens, UniProt Q8WTX7).
T2 sequence (Q8WTX7 1-329): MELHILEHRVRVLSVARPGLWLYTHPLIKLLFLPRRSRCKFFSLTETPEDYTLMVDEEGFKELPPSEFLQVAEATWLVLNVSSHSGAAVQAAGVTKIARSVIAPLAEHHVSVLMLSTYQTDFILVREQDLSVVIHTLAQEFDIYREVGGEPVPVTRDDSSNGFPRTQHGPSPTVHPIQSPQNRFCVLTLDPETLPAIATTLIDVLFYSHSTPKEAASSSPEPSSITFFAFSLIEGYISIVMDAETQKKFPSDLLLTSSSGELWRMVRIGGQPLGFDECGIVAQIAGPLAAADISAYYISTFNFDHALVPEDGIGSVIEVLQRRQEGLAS
The test can be described thus: MIDAS. The test is classed as binding. The conditions noted are these: significant PMI Q < 0.01. The essentials:
as §1

Test [3] has as its target PKM2 (Homo sapiens, UniProt P14618). The test can be described thus: MIDAS protein-metabolite interaction screen. The test is classed as binding. Conditions: significant PMI Q < 0.01. The gist of the method:
as §1

For test [4], the target named is T3, LDHA (Homo sapiens, UniProt P00338). The test can be described thus: LDH enzyme activity assay. The test is classed as biochemical. Conditions: for inhibition of LDHA enzyme activity: in vitro; for mode of LDHA inhibition: with respect to NAD and lactate. The gist of the method: (§2)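 LDH isoform activity measured in vitro with test metabolites (adenosine nucleotides, CoA and acyl-CoAs) over a concentration range. IC50 is derived from the inhibition curves. Mode of inhibition is assessed against NAD and lactate.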

Test [5] deals with T4, LDHB (Homo sapiens, UniProt P07195). The test can be described thus: LDH enzyme activity assay. It is filed as biochemical. Conditions: in vitro. The gist of the method: as §2
T4 sequence (P07195 whole entry): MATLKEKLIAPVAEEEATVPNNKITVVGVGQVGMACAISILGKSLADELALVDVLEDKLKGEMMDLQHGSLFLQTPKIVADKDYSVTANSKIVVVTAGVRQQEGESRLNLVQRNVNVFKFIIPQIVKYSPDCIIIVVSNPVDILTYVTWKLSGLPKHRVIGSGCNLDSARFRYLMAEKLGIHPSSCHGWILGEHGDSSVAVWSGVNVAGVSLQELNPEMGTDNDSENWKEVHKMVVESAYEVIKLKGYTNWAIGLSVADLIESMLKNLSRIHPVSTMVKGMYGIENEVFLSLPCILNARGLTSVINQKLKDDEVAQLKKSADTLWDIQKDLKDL
For test [6], the target named is T4, LDHB. The test can be described thus: Differential scanning fluorimetry. The test is classed as binding.
In test [7] the target is T3, LDHA. The test can be described thus: Differential scanning fluorimetry. The test is classed as binding. (In general: Differential scanning fluorimetry follows unfolding on heating by fluorescence.)
In test [8] the target is T3, LDHA. The test can be described thus: Binding to palmitoyl-CoA immobilized on agarose beads. The essentials: (§3)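 Pull-down of LDH protein on palmitoyl-CoA immobilized on agarose beads. Competition with free palmitoyl-CoA, with buffer alone or acetyl-CoA as comparators.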
Test [9] has as its target T4, LDHB. The test is described as above. The gist of the method: as §3
Test [10] has as its target T5, FBP1 (Homo sapiens, UniProt P09467).
T5 sequence (P09467 1-338): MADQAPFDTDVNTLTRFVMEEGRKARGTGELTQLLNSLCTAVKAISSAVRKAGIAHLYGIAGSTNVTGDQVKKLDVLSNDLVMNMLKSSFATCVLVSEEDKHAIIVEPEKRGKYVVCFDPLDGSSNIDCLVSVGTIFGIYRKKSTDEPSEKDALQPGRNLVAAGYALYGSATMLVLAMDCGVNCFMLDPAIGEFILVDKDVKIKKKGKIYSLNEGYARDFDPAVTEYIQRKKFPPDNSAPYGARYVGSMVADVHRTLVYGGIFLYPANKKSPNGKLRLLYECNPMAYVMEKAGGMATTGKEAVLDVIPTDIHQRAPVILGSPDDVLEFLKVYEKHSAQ
The test can be described thus: MIDAS protein-metabolite interaction screen. It is filed as binding. Conditions: significant PMI Q < 0.01. The gist of the method: as §1

Test [11] has as its target T6, FBP2 (Homo sapiens, UniProt O00757).
T6 sequence (O00757 1-339): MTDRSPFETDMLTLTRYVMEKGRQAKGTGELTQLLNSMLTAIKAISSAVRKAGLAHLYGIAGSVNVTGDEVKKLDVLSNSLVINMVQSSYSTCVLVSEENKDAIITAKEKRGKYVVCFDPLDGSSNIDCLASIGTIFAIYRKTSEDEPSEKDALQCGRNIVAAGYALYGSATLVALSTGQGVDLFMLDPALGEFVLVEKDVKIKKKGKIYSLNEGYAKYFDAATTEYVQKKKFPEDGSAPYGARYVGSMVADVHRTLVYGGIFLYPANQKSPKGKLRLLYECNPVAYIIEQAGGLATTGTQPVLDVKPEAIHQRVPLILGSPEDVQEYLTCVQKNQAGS
The test can be described thus: MIDAS protein-metabolite interaction screen. The test is classed as binding. The conditions noted are these: significant PMI Q < 0.01. The gist of the method: as §1

The target in test [12] is T7, phosphofructokinase (PFKP) (Homo sapiens, UniProt Q01813).
T7 sequence (Q01813 1-784): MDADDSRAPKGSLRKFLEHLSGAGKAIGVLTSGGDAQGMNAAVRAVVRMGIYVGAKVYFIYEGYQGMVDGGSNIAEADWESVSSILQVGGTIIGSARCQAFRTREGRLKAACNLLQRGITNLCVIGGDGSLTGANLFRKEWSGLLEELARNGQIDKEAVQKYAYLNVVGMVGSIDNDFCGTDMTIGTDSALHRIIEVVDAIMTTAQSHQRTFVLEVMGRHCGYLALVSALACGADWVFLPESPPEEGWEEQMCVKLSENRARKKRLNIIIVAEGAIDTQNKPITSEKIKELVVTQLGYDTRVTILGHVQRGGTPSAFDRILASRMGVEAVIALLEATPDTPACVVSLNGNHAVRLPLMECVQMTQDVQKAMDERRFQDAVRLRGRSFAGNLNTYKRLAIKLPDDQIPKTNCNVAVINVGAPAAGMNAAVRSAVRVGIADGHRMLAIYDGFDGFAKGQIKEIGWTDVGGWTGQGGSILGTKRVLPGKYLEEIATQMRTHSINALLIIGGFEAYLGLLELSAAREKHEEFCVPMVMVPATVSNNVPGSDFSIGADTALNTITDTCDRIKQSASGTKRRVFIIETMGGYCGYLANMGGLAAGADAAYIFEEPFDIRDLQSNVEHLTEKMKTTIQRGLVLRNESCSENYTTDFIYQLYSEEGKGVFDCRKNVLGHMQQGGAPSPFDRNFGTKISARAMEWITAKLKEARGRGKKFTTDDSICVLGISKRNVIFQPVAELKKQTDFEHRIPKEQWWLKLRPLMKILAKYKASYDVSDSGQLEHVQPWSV
The test can be described thus: MIDAS protein-metabolite interaction screen. It is filed as binding. The conditions noted are these: significant PMI Q < 0.01. The essentials: as §1

The target of test [13] is glucose-6-phosphate isomerase (GPI) (Homo sapiens, UniProt P06744). The test can be described thus: MIDAS protein-metabolite interaction screen. It is filed as binding. The conditions noted are these: significant PMI Q < 0.01. The essentials: as §1
Test [14] addresses T8, fumarase (Homo sapiens, UniProt P07954).
T8 sequence (P07954 45-510): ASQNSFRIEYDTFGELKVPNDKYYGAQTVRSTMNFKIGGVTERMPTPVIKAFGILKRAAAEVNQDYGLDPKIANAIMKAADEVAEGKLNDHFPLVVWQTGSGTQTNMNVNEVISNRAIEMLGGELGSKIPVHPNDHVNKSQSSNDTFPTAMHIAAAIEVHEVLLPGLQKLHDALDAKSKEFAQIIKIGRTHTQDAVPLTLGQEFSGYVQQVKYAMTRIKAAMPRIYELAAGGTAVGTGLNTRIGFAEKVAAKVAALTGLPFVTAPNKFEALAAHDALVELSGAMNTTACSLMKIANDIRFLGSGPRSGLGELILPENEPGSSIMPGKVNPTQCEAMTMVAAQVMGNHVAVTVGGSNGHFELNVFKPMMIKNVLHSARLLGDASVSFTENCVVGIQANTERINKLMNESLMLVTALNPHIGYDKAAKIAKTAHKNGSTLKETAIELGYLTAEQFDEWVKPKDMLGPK
The test can be described thus: Differential scanning fluorimetry. The test is classed as binding. The conditions noted are these: read-out: apparent dissociation constant (Kd app); DSF, fumarase.

Sequence of PKM2 (P14618 whole entry): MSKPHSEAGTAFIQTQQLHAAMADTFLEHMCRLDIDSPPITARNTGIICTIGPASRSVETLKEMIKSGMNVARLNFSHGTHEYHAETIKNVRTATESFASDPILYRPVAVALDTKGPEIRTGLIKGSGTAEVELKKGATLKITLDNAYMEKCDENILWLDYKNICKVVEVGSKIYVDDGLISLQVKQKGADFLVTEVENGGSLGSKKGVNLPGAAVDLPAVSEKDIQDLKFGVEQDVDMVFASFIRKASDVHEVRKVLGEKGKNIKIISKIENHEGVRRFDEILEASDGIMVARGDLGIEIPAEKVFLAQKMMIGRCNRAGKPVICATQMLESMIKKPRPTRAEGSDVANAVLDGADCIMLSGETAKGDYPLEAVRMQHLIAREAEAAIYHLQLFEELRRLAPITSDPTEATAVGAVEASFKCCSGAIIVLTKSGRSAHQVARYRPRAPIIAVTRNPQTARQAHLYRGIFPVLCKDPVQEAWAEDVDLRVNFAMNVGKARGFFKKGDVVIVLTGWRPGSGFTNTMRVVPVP

As for `NCCCN` [1,3-diaminopropane], the MIDAS protein-metabolite interaction result in test [1] and in [2] was “bind” in each case.

As to `N[C@@H](Cc1cc(I)c(O)c(I)c1)C(=O)O` [3,5-diiodo-L-tyrosine], the MIDAS protein-metabolite interaction result in test [3] is reported as “interacted”.

Turning to `CN1c2c(nc(N)[nH]c2=O)NCC1CNc1ccc(C(=O)N[C@@H](CCC(=O)O)C(=O)O)cc1` (some centres unmarked) [5-MTHF, 5-methyltetrahydrofolate], the MIDAS protein-metabolite interaction entry in test [3] is recorded as “interacted”.

With `Nc1ncnc2c1ncn2[C@@H]1O[C@H](COP(=O)(O)OP(=O)(O)O)[C@@H](O)[C@H]1O` [ADP, adenosine diphosphate], the “inhibition of LDHA enzyme activity” value in test [4] was “only at supraphysiological concentrations”. Further, the “inhibition of LDHB enzyme activity” value in [5] is given as “only at supraphysiological concentrations”.

As to `Nc1ncnc2c1ncn2[C@@H]1O[C@H](COP(=O)(O)O)[C@@H](O)[C@H]1O` [AMP, adenosine monophosphate], the “inhibition of LDHA enzyme activity” value in test [4] is listed as “only at supraphysiological concentrations”. In [5], the “inhibition of LDHB enzyme activity” value is listed as “only at supraphysiological concentrations”.

On to `Nc1ncnc2c1ncn2[C@@H]1O[C@H](COP(=O)(O)OP(=O)(O)OP(=O)(O)O)[C@@H](O)[C@H]1O` [ATP, adenosine triphosphate], for which the figures for the Kd in test [6] and in [7] were 697 µM and 636 µM, respectively. In addition, in test [4], the “mode of LDHA inhibition” value was “competitive”. The “inhibition of LDHB enzyme activity” value in [5] is “inhibited only the LDHA isoform”.

What is called IC50 is the concentration that inhibits the measured activity by half. On to `CCCCCCCCCCCCCCCC(=O)SCCNC(=O)CCNC(=O)[C@H](O)C(C)(C)COP(=O)(O)OP(=O)(O)OC[C@H]1O[C@@H](n2cnc3c(N)ncnc32)[C@H](O)[C@@H]1OP(=O)(O)O` [C16:0-CoA, palmitoyl-CoA], for which the “protein species induced in DSF assay” value in test [6] (LDHB, low-micromolar concentrations of ligand) is on record as “thermostable species”; in test [7] (LDHA, low-micromolar concentrations of ligand), “thermolabile species”. The IC50 in test [4] (LDHA enzyme activity, acyl-CoAs) is roughly 1 µM. Moreover, the “mode of LDHA inhibition” value in [4] was “noncompetitive”. In addition, the “disruption of protein binding to immobilized palmitoyl-CoA by free competitor” value in test [8] (agarose beads) and in [9] (agarose beads) was “disrupted” each time. The “affinity of direct interaction” value was “low-micromolar affinity” in test [8] (from DSF and bead binding); “low-micromolar affinity” in test [9] (from DSF and bead binding).

Consider `Nc1nc2c(ncn2[C@@H]2O[C@H](COP(=O)(O)OP(=O)(O)O)[C@@H](O)[C@H]2O)c(=O)[nH]1` [GDP, guanosine diphosphate], for which the MIDAS protein-metabolite interaction entry in test [3] is given as “interacted”.

Turning to `O=P(O)(O)OC[C@H]1O[C@H](OP(=O)(O)OP(=O)(O)O)[C@H](O)[C@@H]1O` [PRPP, 5-phospho-D-ribose 1-diphosphate], the MIDAS protein-metabolite interaction result in test [10] and in test [11] was “interacted” each time.

On to `NCCCCN=C(N)N` [agmatine], for which the MIDAS protein-metabolite interaction result in test [1] and in test [2] was “bind” throughout.

In the case of `N=C(N)NCCC[C@H](N)C(=O)O` [arginine], in test [2], the MIDAS protein-metabolite interaction result is “most enriched interactors”.

Turning to `NCCCCCN` [cadaverine], the MIDAS protein-metabolite interaction entry in [1] and in test [2] was “bind” each time.

Consider `O=C(COP(=O)(O)O)[C@@H](O)[C@H](O)[C@H](O)COP(=O)(O)O` [fructose 1,6-bisphosphate], for which the MIDAS protein-metabolite interaction result in test [12] was “interacted”.

Consider `O=C(CO)[C@@H](O)[C@H](O)[C@H](O)COP(=O)(O)O` [fructose-6-phosphate], for which the MIDAS protein-metabolite interaction result in test [13] was “interacted”.

Regarding `O=C(O)/C=C/C(=O)O` [fumarate], the Kd in [14] was determined as 3870 µM.

With `N[C@H]1C(O)O[C@H](COP(=O)(O)O)[C@@H](O)[C@@H]1O` (some centres unmarked) [glucosamine-6-phosphate], the MIDAS protein-metabolite interaction result is reported as “showed an interaction” in test [10] and “only FBP1 showed an interaction” in [11].

For `O=C[C@H](O)[C@@H](O)[C@H](O)[C@H](O)COP(=O)(O)O` [glucose-6-phosphate], the MIDAS protein-metabolite interaction entry in test [13] was “interacted”.

As to `O=C(CO)[C@@H](O)[C@H](O)[C@H](O)[C@H](O)COP(=O)(O)O` [sedoheptulose-7-phosphate], in test [12], the MIDAS protein-metabolite interaction result is recorded as “interacted”.
